Data as given in ChEMBL document CHEMBL4041484, “Semisynthesis and Structure-Activity Studies of Uncarinic Acid C Isolated from Uncaria rhynchophylla as a Specific Inhibitor of the Nucleation Phase in Amyloid β42 Aggregation” (J Nat Prod, 2016).
Active and inactive are the calls of the source. No cut-off for these calls is given here.

How the values were obtained:
[1] = biological target: Amyloid-beta precursor protein (Homo sapiens) (UniProt P05067); experiment: Inhibition of HFIP pretreated Abeta42 (unknown origin) aggregation at nucleation phase at 50 uM by Thioflavin-T fluorescence assay
In short: (§1)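 Aβ42 was held at 250 μM in HFIP for 30 min at room temperature, sonicated 5 min, dried under reduced pressure, then redissolved in 0.1% NH4OH. It was incubated at 25 μM with compound at 50 μM in PBS, pH 7.4, at 37 °C, sampled periodically over time. Th-T (5.0 μM, Gly-NaOH pH 8.5) fluorescence was read at ex 430/em 485 nm. Means ± SD, n = 8.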

[2] = biological target: Amyloid-beta precursor protein (Homo sapiens) (UniProt P05067); experiment: Inhibition of HFIP pretreated Abeta42 (unknown origin) aggregation at elongation phase at 50 uM by Thioflavin-T fluorescence assay; in short: as §1
[3] = Solubility of the compound in phosphate-buffered saline at pH 7.4 at 50 uM; type: physicochemical; settings: buffer, pH 7.4, 50 µM
[4] = biological target: Amyloid-beta precursor protein (Homo sapiens) (UniProt P05067); experiment: Inhibition of HFIP pretreated Abeta42 (unknown origin) aggregation at nucleation phase assessed as time required for nucleation of Abeta42 at 50 uM by Thioflavin-T fluorescence assay; in short: as §1
[5] = biological target: Amyloid-beta precursor protein (Homo sapiens) (UniProt P05067); experiment: Inhibition of Abeta42 (unknown origin) aggregation at early stage incubated for 8 hrs by Thioflavin-T fluorescence assay
In short: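 Synthetic Aβ42 (250 μM stock in 0.1% NH4OH), final 25 μM, with compound at 50 μM final (5 mM ethanol stock) in PBS (50 mM sodium phosphate, 100 mM NaCl, pH 7.4), 37 °C for 8 h. An aliquot was mixed with 5.0 μM Th-T in 5.0 mM Gly-NaOH, pH 8.5, and read at ex 430/em 485 nm. Eight points were measured per time.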

[6] = biological target: Amyloid-beta precursor protein (Homo sapiens) (UniProt P05067); experiment: Inhibition of HFIP pretreated Abeta42 (unknown origin) aggregation at nucleation phase assessed as time delay for Abeta42 aggregation velocity at 50 uM by sedimentation assay
In short: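 HFIP-pretreated Aβ42 (25 μM) and compound (50 μM) were incubated in PBS, pH 7.4, at 37 °C over a time course. Samples were centrifuged at 15 000 rpm, 4 °C, 10 min. Supernatant Aβ42 was quantified by reversed-phase HPLC (ODS, 10–50% CH3CN in 0.1% NH4OH over 30 min, 1.0 mL/min, UV detection). Means ± SE, n = 2.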

Sequence of Amyloid-beta precursor protein (Homo sapiens) (P05067 whole entry): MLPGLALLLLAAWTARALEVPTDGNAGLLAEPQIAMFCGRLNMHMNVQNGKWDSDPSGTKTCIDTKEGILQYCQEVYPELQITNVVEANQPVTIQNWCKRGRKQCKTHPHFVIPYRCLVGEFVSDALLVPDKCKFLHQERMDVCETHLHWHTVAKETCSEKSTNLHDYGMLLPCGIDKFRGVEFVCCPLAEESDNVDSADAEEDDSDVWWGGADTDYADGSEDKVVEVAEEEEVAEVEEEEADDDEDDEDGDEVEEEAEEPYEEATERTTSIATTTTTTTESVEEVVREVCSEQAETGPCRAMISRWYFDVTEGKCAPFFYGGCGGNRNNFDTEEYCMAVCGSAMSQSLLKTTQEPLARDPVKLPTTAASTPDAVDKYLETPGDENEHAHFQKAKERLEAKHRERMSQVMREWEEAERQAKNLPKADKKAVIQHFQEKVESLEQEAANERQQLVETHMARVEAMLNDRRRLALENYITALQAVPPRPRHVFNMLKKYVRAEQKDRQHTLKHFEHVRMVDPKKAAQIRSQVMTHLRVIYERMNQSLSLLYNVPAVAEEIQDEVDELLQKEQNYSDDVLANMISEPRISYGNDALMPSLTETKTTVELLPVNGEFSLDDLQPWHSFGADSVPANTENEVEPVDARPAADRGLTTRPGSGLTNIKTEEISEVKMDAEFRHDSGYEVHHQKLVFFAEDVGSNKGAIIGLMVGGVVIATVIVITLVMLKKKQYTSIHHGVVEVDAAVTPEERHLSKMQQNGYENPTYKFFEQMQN

inhibition [1]	inhibition [2]	solubility [3]	TIME [4]	inhibition [5]	TIME [6]	Compound
inactive	inactive					CC(=O)OC[C@@]12CC[C@@]3(C(=O)O)CC[C@@H](C)[C@H](C)[C@H]3C1=CC[C@@H]1[C@@]3(C)CC[C@H](O)C(C)(C)[C@@H]3CC[C@]12C
		Soluble	10 h	Active		COc1cc(/C=C\C(=O)OC[C@@]23CC[C@@]4(C(=O)O)CC[C@@H](C)[C@H](C)[C@H]4C2=CC[C@@H]2[C@@]4(C)CC[C@H](O)C(C)(C)[C@@H]4CC[C@]23C)ccc1O
		Soluble	12 h	Active	8 h	COc1cc(/C=C/C(=O)OC[C@@]23CC[C@@]4(C(=O)O)CC[C@@H](C)[C@H](C)[C@H]4C2=CC[C@@H]2[C@@]4(C)CC[C@H](O)C(C)(C)[C@@H]4CC[C@]23C)ccc1O
inactive	inactive					C[C@H]1[C@H](C)CC[C@]2(C(=O)O)CC[C@]3(CO)C(=CC[C@@H]4[C@@]5(C)CC[C@H](O)C(C)(C)[C@@H]5CC[C@]43C)[C@H]12
inactive	inactive					COC(=O)[C@]12CC[C@@H](C)[C@H](C)[C@H]1C1=CC[C@@H]3[C@@]4(C)CC[C@H](O)C(C)(C)[C@@H]4CC[C@@]3(C)[C@]1(COC(=O)/C=C/c1ccc(O)c(OC)c1)CC2
		Soluble	10 h	Active		COc1cc(/C=C/C(=O)OC[C@@]23CC[C@@]4(C(=O)O)CCC(C)(C)C[C@H]4C2=CC[C@@H]2[C@@]4(C)CC[C@H](O)C(C)(C)[C@@H]4CC[C@]23C)ccc1O
inactive	inactive					C[C@H]1[C@H](C)CC[C@]2(C(=O)O)CC[C@]3(C)C(=CC[C@@H]4[C@@]5(C)CC[C@H](O)C(C)(C)[C@@H]5CC[C@]43C)[C@H]12
inactive	inactive					COc1cc(/C=C/C(=O)OC[C@@]23CC[C@@]4(CO)CC[C@@H](C)[C@H](C)[C@H]4C2=CC[C@@H]2[C@@]4(C)CC[C@H](O)C(C)(C)[C@@H]4CC[C@]23C)ccc1O
		Soluble	10 h	Active		COc1cc(/C=C\C(=O)OC[C@@]23CC[C@@]4(C(=O)O)CCC(C)(C)C[C@H]4C2=CC[C@@H]2[C@@]4(C)CC[C@H](O)C(C)(C)[C@@H]4CC[C@]23C)ccc1O
